# Activity calls are given as the source filed them. The calls are words filed in the database; no cut-off is given here.
# Experiments:
# [1] = Cytotoxicity against human MSC assessed as cell viability at 10 uM treated for 6 days measured on day 7 by alamar blue assay (reference value: 96 to 101%); conditions: MSC cells, read-out: Activity
# [2] = Cytotoxicity against human MSC assessed as cell viability at 1 uM treated for 6 days measured on day 7 by alamar blue assay (reference value: 96 to 101%); conditions: MSC cells, read-out: Activity
# [3] = Cytotoxicity against human MSC assessed as cell viability at 5 uM measured on day 1 by alamar blue assay (reference value: 97 to 101%); conditions: MSC cells, read-out: Activity
# [4] = Cytotoxicity against human MSC assessed as cell viability at 5 uM treated for 6 days measured on day 7 by alamar blue assay (reference value: 96 to 101%); conditions: MSC cells, read-out: Activity
# [5] = Cytotoxicity against human MSC assessed as cell viability at 1 uM treated for 3 days measured on day 4 by alamar blue assay (reference value: 97 to 100%); conditions: MSC cells, read-out: Activity
# [6] = Cytotoxicity against human MSC assessed as cell viability at 1 uM measured on day 1 by alamar blue assay (reference value: 97 to 101%); conditions: MSC cells, read-out: Activity
# [7] = Cytotoxicity against human MSC assessed as cell viability at 5 uM treated for 3 days measured on day 4 by alamar blue assay (reference value: 97 to 100%); conditions: MSC cells, read-out: Activity
# [8] = Cytotoxicity against human MSC assessed as decrease in cell number at 1 to 10 uM after 9 days by methylene blue staining based microscopy relative to control; conditions: 216 h
# How it was run: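 Passage-3 bone-marrow hMSCs, high density in Os.D medium, dosed with 1, 5 or 10 μM compound (0.1% v/v DMSO final) on days 0, 3 and 6 with medium changes. Cell number measured on day 9 by methylene blue proliferation assay. Expressed as % of untreated control; three independent triplicate experiments, mean ± SEM, one-way ANOVA versus vehicle.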
# [9] = Decrease in ALP activity in human MSC using p-NPP as substrate at 10 uM after 9 days by colorimetric method relative to control; format: functional
# How it was run: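 Passage-3 bone-marrow hMSCs from healthy donors, cultured at high density in osteogenic (Os.D) medium; compound given at days 0, 3 and 6 with media change every 3 days, final 0.1% (v/v) DMSO; vehicle, 50 nM calcitriol and untreated controls. Day-9 ALP by para-nitrophenyl phosphate colorimetry, normalised to time and cell number (methylene blue); % of untreated control, 3 independent triplicate experiments ± SEM.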
# [10] = Cytotoxicity against human MSC assessed as cell viability at 10 uM treated for 3 days measured on day 4 by alamar blue assay (reference value: 97 to 100%); conditions: MSC cells, read-out: Activity
# [11] = Cytotoxicity against human MSC assessed as cell viability at 10 uM measured on day 1 by alamar blue assay (reference value: 97 to 101%); conditions: MSC cells, read-out: Activity
# MSC [12] = experiment: Induction of osteogenic differentiation in human MSC assessed as increase in ALP activity at 1 uM using p-NPP as substrate after 9 days by colorimetric method relative to control; format: functional
# How it was run: (§1)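 ALP read on day 9 in passage-3 bone-marrow hMSCs cultured at high density in Os.D medium. Compound (1, 5 or 10 μM, 0.1% v/v DMSO final) was re-applied on days 0, 3 and 6. Colorimetric p-nitrophenyl phosphate method, normalised to time and cell number (pNP/min/20,000 cells). Expressed as % of untreated control; three independent triplicate experiments; one-way ANOVA versus vehicle.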
# MSC [13] = experiment: (§2) Induction of osteogenic differentiation in human MSC assessed as increase in ALP activity at 5 uM using p-NPP as substrate after 9 days by colorimetric method relative to control; format: functional; how it was run: as §1
# MSC [14] = experiment: (§3) Induction of osteogenic differentiation in human MSC assessed as increase in ALP activity at 10 uM using p-NPP as substrate after 9 days by colorimetric method relative to control; format: functional; how it was run: as §1
# [15] = as §2; format: functional; how it was run: as §1
# [16] = as §3; format: functional; how it was run: as §1
# MSC [17] = experiment: Induction of osteogenic differentiation in human MSC assessed as increase in ALP activity using p-NPP as substrate after 9 days by colorimetric method; format: functional; how it was run: as §1
# [18] = Decrease in ALP activity in human MSC using p-NPP as substrate at 5 uM after 9 days by colorimetric method relative to control; format: functional; set-up: Activity: scale not given: the % may be the effect or the level left; how it was run: as §1
SMILES,"viability at 144 h, 10 µM [1] [%]","viability at 144 h, 1 µM [2] [%]","viability at 1 day, 5 µM [3] [%]","viability at 144 h, 5 µM [4] [%]","viability at 72 h, 1 µM [5] [%]","viability at 1 day, 1 µM [6] [%]","viability at 72 h, 5 µM [7] [%]",Activity [8],fold change (FC) [9],"viability at 72 h, 10 µM [10] [%]","viability at 1 day, 10 µM [11] [%]",Activity (MSC [12]),Activity (MSC [13]),Activity (MSC [14]),fold change (FC) [15],fold change (FC) [16],fold change (FC) [8],Activity (MSC [17]),Activity [16] [%],Activity [18] [%]
O=c1cc(-c2ccc(O)c(O)c2)oc2cc(O)cc(O)c12 [LUTEOLIN],96,97,96,94,99,100,96,Toxic,0.59,94,93,inactive,,,,,,,,
O=c1cc(-c2ccccc2)oc2ccccc12 [FLAVONE],98,100,103,102,93,102,93,Toxic,,92,106,inactive,inactive,inactive,,,,,,
COc1ccc(-c2cc(=O)c3c(O)cc(O)cc3o2)cc1O,,,,,,,,,,,,inactive,inactive,inactive,,,,,,
O=c1cc(-c2ccc(O)cc2)oc2cc(O)cc(O)c12 [APIGENIN],94,96,102,97,101,98,99,Toxic,,98,98,inactive,inactive,inactive,,,,,,
O=c1c(O)c(-c2ccc(O)c(O)c2)oc2cc(O)ccc12 [FISETIN],96,98,98,97,96,98,97,Toxic,,95,86,inactive,,,1.52,1.32,,,,
O=C(CCc1ccc(O)cc1)c1c(O)cc(O)cc1O [PHLORETIN],100,97,105,98,93,106,93,,,95,106,inactive,inactive,inactive,,,,,,
COc1cc([C@@H]2CC(=O)c3c(O)cc(O)cc3O2)ccc1O,,,,,,,,,,,,inactive,inactive,inactive,,,,,,
Oc1ccc(/C=C/c2cc(O)cc(O)c2)cc1 [RESVERATROL],97,96,101,97,100,99,100,Toxic,,100,98,inactive,inactive,inactive,,,,,,
Oc1cc(O)c2c(c1)O[C@H](c1ccc(O)c(O)c1)[C@@H](O)C2 [CIANIDANOL],98,97,104,98,94,105,92,,,93,104,inactive,inactive,inactive,,,,,,
Oc1cc(O)c2c(c1)O[C@H](c1ccc(O)c(O)c1)[C@H](O)C2 [(-)-EPICATECHIN],98,96,90,98,98,92,95,,,94,84,inactive,inactive,inactive,,,0.43,,,
COc1ccc(-c2oc3cc(O)cc(O)c3c(=O)c2O)cc1O [TAMARIXETIN],93,94,102,96,97,105,97,Toxic,,93,102,inactive,,,1.52,1.32,,Dose-dependent effect,,
O=C1C[C@@H](c2ccc(O)cc2)Oc2cc(O)cc(O)c21 [NARINGENIN],103,100,105,102,101,104,104,,,106,105,inactive,inactive,,,1.53,,,,
O=C1c2c(O)cc(O)cc2O[C@H](c2ccc(O)c(O)c2)[C@H]1O [(+)-TAXIFOLIN],101,98,101,98,92,103,92,,,92,102,inactive,inactive,inactive,,,,,,
O=c1c(O)c(-c2ccccc2)oc2cc(O)cc(O)c12 [GALANGIN],97,99,105,97,94,105,91,,,91,104,inactive,,,1.52,1.32,,Dose-dependent effect,,
O=c1c(O)c(-c2ccc(O)c(O)c2)oc2cc(O)cc(O)c12 [QUERCETIN],101,103,100,104,98,101,100,Toxic,,101,89,inactive,,,1.52,1.32,,,,
COc1cc(-c2oc3cc(O)cc(O)c3c(=O)c2O)ccc1O [ISORHAMNETIN],97,98,107,100,93,105,92,Toxic,,91,108,inactive,,,1.52,1.32,,,,
O=C1C[C@@H](c2ccc(O)c(O)c2)Oc2cc(O)cc(O)c21 [ERIODICTYOL],101,101,98,102,103,102,102,,,102,99,inactive,inactive,,,,,,111,98

# From ChEMBL document CHEMBL3739259, “Defining Key Structural Determinants for the Pro-osteogenic Activity of Flavonoids” (J Nat Prod, 2015)
